In article PMC9340768 (Journal of Medicinal Chemistry, 2022):
Each block holds one compound with its values, some of them ahead of it.

Legend:
[1] = Pharmacokinetics in Sprague-Dawley rats; details: rat, in vivo, iv, 2 mg/kg
[2] = molecular target: CD137 (Homo sapiens, UniProt Q07011+Q96NY8); assay: HT1376/CD137 reporter coculture assay; format: cell-based; details: 1:2 (BCY10918) vs 1:1 (BCY10572)
[3] = tested on: human PBMCs cocultured with HT1376; assay: PBMC/HT1376 coculture cytokine secretion assay; format: cell-based; details: anti-CD3 stimulated PBMCs with HT1376
Method in brief: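 Frozen healthy-donor human PBMCs were thawed, washed in PBS with benzonase and resuspended in RPMI with 10% heat-inactivated FBS, HEPES and glutamine. PBMCs (1 × 10^6/mL) were plated with tumor cells (1 × 10^5/mL) at 10:1, stimulated with soluble anti-CD3 OKT3 (100 ng/mL), and given diluted test compound. Incubation was 2 days at 37 °C, 5% CO2. Supernatant IFNγ and IL-2 were measured by Luminex; four-parameter fit, n = 3.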

Chain of CD137 (Q07011 24-255): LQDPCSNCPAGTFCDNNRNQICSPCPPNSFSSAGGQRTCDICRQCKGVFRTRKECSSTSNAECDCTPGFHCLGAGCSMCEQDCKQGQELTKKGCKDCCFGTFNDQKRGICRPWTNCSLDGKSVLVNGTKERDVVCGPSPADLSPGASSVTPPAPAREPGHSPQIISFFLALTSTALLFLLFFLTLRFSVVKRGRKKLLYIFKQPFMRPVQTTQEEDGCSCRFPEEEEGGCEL
Chain of CD137 (Q96NY8 32-510): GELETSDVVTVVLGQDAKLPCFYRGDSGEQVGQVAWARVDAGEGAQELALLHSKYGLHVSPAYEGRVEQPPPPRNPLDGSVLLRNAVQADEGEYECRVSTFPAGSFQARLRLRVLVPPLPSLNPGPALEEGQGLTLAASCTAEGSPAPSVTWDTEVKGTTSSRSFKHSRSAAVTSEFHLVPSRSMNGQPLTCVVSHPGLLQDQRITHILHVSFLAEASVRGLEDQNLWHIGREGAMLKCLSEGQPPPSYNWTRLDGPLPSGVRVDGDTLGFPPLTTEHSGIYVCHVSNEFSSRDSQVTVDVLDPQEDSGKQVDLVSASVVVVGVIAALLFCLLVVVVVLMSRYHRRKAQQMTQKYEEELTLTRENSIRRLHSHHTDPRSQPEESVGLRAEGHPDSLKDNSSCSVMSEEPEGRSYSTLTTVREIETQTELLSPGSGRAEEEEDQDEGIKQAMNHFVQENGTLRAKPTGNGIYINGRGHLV

half-life [1]: 1.8 h | improvement in EC50 [2]: 8.3 fold | improvement in Emax [2]: 2.0 fold
Structure (SMILES): CCCC[C@@H]1NC(=O)[C@H](Cc2ccc(O)cc2)NC(=O)[C@@H]2CCCN2C(=O)[C@H](CC(=O)O)NC(=O)[C@H](C)NC(=O)[C@H](Cc2ccccc2)NC(=O)[C@@H]2CSCCC(=O)N3CN(CN(C3)C(=O)CCSC[C@@H](C(=O)N[C@@H](C)C(N)=O)NC1=O)C(=O)CCSC[C@H](NC(C)=O)C(=O)N[C@@H](CC(C)(C)C)C(=O)N1CCC[C@H]1C(=O)N[C@@H](CCC(=O)O)C(=O)N[C@H](CCCCNC(=O)CCc1cn(CCOCCOCCOCCOCCOCCOCCOCCOCCOCCOCCNC(=O)c3cc(C(=O)NCCOCCOCCOCCOCCOCCOCCOCCOCCOCCOCCn4cc(CCC(=O)NCCCC[C@H]5NC(=O)[C@H](CCC(=O)O)NC(=O)[C@@H]6CCCN6C(=O)[C@H](CC(C)(C)C)NC(=O)[C@@H](NC(C)=O)CSCCC(=O)N6CN7CN(C6)C(=O)CCSC[C@H](NC(=O)[C@H](Cc6ccc(O)cc6)NC(=O)[C@@H]6CCCN6C5=O)C(=O)N[C@@H](Cc5ccccc5)C(=O)N[C@@H](C)C(=O)N[C@@H](CC(=O)O)C(=O)N5CCC[C@H]5C(=O)N[C@@H](Cc5ccc(O)cc5)C(=O)N[C@@H](CCCC)C(=O)N[C@H](C(=O)N[C@@H](C)C(N)=O)CSCCC7=O)nn4)cc(C(=O)NCCOCCOCCOCCOCCOCCOCCOCCOCCOCCOCCn4cc(CCC(=O)N[C@H]5CSCCC(=O)N6CN7CN(C6)C(=O)CCSC[C@H](NC(=O)[C@@H](CC(=O)O)NC(=O)[C@H](Cc6cccc8ccccc68)NC(=O)[C@@H]6CCCN6C5=O)C(=O)N[C@@H](CCSC)C(=O)N[C@@H](CCCCNC(=N)N)C(=O)N[C@@H](CC(=O)O)C(=O)N[C@@H](Cc5c[nH]c6ccccc56)C(=O)N[C@@H](CO)C(=O)N[C@@H]([C@@H](C)O)C(=O)N5CCC[C@H]5C(=O)N5C[C@H](O)C[C@H]5C(=O)N[C@@H](Cc5c[nH]c6ccccc56)C(=O)N[C@H](C(N)=O)CSCCC7=O)nn4)c3)nn1)C(=O)N1CCC[C@H]1C(=O)N[C@@H](Cc1ccc(O)cc1)C(=O)N2 [BCY10918]

half-life [1]: 0.59 h
Structure (SMILES): CCCC[C@@H]1NC(=O)[C@H](Cc2ccc(O)cc2)NC(=O)[C@@H]2CCCN2C(=O)[C@H](CC(=O)O)NC(=O)[C@H](C)NC(=O)[C@H](Cc2ccccc2)NC(=O)[C@@H]2CSCCC(=O)N3CN(CN(C3)C(=O)CCSC[C@@H](C(=O)N[C@@H](C)C(N)=O)NC1=O)C(=O)CCSC[C@H](NC(C)=O)C(=O)N[C@@H](CC(C)(C)C)C(=O)N1CCC[C@H]1C(=O)N[C@@H](CCC(=O)O)C(=O)N[C@H](CCCCNC(=O)CCc1cn(CCOCCOCCOCCOCCOCCOCCOCCOCCOCCOCCNC(=O)CCOCCN(CCOCCC(=O)NCCOCCOCCOCCOCCOCCOCCOCCOCCOCCOCCn3cc(CCC(=O)NCCCC[C@H]4NC(=O)[C@H](CCC(=O)O)NC(=O)[C@@H]5CCCN5C(=O)[C@H](CC(C)(C)C)NC(=O)[C@@H](NC(C)=O)CSCCC(=O)N5CN6CN(C5)C(=O)CCSC[C@H](NC(=O)[C@H](Cc5ccc(O)cc5)NC(=O)[C@@H]5CCCN5C4=O)C(=O)N[C@@H](Cc4ccccc4)C(=O)N[C@@H](C)C(=O)N[C@@H](CC(=O)O)C(=O)N4CCC[C@H]4C(=O)N[C@@H](Cc4ccc(O)cc4)C(=O)N[C@@H](CCCC)C(=O)N[C@H](C(=O)N[C@@H](C)C(N)=O)CSCCC6=O)nn3)CCOCCC(=O)NCCOCCOCCOCCOCCOCCOCCOCCOCCOCCOCCn3cc(CCC(=O)N[C@H]4CSCCC(=O)N5CN6CN(C5)C(=O)CCSC[C@H](NC(=O)[C@@H](CC(=O)O)NC(=O)[C@H](Cc5cccc7ccccc57)NC(=O)[C@@H]5CCCN5C4=O)C(=O)N[C@@H](CCSC)C(=O)N[C@@H](CCCCNC(=N)N)C(=O)N[C@@H](CC(=O)O)C(=O)N[C@@H](Cc4c[nH]c5ccccc45)C(=O)N[C@@H](CO)C(=O)N[C@@H]([C@@H](C)O)C(=O)N4CCC[C@H]4C(=O)N4C[C@H](O)C[C@H]4C(=O)N[C@@H](Cc4c[nH]c5ccccc45)C(=O)N[C@H](C(N)=O)CSCCC6=O)nn3)nn1)C(=O)N1CCC[C@H]1C(=O)N[C@@H](Cc1ccc(O)cc1)C(=O)N2 [BCY11027]

Structure (SMILES): CCCC[C@@H]1NC(=O)[C@H](Cc2ccc(O)cc2)NC(=O)[C@@H]2CCCN2C(=O)[C@H](CC(=O)O)NC(=O)[C@H](C)NC(=O)[C@H](Cc2ccccc2)NC(=O)[C@@H]2CSCCC(=O)N3CN(CN(C3)C(=O)CCSC[C@@H](C(=O)N[C@@H](CNC(=O)CCc3cn(CCOCCOCCOCCN(CCOCCOCCOCCC(=O)N[C@H]4CSCCC(=O)N5CN6CN(C5)C(=O)CCSC[C@H](NC(=O)[C@@H](CC(=O)O)NC(=O)[C@H](Cc5cccc7ccccc57)NC(=O)[C@@H]5CCCN5C4=O)C(=O)N[C@@H](CCSC)C(=O)N[C@@H](CCCCNC(=N)N)C(=O)N[C@@H](CC(=O)O)C(=O)N[C@@H](Cc4c[nH]c5ccccc45)C(=O)N[C@@H](CO)C(=O)N[C@@H]([C@@H](C)O)C(=O)N4CCC[C@H]4C(=O)N4C[C@H](O)C[C@H]4C(=O)N[C@@H](Cc4c[nH]c5ccccc45)C(=O)N[C@H](C(N)=O)CSCCC6=O)CCOCCOCCOCCn4cc(CCC(=O)NC[C@H](NC(=O)[C@@H]5CSCCC(=O)N6CN7CN(C6)C(=O)CCSC[C@H](NC(=O)[C@H](Cc6ccc(O)cc6)NC(=O)[C@@H]6CCCN6C(=O)[C@@H](C)NC(=O)[C@H](CCC(=O)O)NC(=O)[C@@H]6CCCN6C(=O)[C@H](CC(C)(C)C)NC(=O)[C@@H](NC(C)=O)CSCCC7=O)C(=O)N[C@@H](Cc6ccccc6)C(=O)N[C@@H](C)C(=O)N[C@@H](CC(=O)O)C(=O)N6CCC[C@H]6C(=O)N[C@@H](Cc6ccc(O)cc6)C(=O)N[C@@H](CCCC)C(=O)N5)C(N)=O)nn4)nn3)C(N)=O)NC1=O)C(=O)CCSC[C@H](NC(C)=O)C(=O)N[C@@H](CC(C)(C)C)C(=O)N1CCC[C@H]1C(=O)N[C@@H](CCC(=O)O)C(=O)N[C@H](C)C(=O)N1CCC[C@H]1C(=O)N[C@@H](Cc1ccc(O)cc1)C(=O)N2 [BCY11385]
secretion of proinflammatory cytokines IFNγ and IL-2 [3]: dose-dependent increase

Structure (SMILES): CCCC[C@@H]1NC(=O)[C@H](Cc2ccc(O)cc2)NC(=O)[C@@H]2CCCN2C(=O)[C@H](CC(=O)O)NC(=O)[C@H](C)NC(=O)[C@H](Cc2ccccc2)NC(=O)[C@@H]2CSCCC(=O)N3CN(CN(C3)C(=O)CCSC[C@H](NC(C)=O)C(=O)N[C@@H](CC(C)(C)C)C(=O)N[C@@H](CCC(=O)O)C(=O)N[C@@H](CCC(=O)O)C(=O)N[C@H](CCCCNC(=O)CCc3cn(CCOCCOCCOCCOCCOCCC(=O)N[C@H]4CSCCC(=O)N5CN6CN(C5)C(=O)CCSC[C@H](NC(=O)[C@@H](CC(=O)O)NC(=O)[C@H](Cc5cccc7ccccc57)NC(=O)[C@@H]5CCCN5C4=O)C(=O)N[C@@H](CCSC)C(=O)N[C@@H](CCCCNC(=N)N)C(=O)N[C@@H](CC(=O)O)C(=O)N[C@@H](Cc4c[nH]c5ccccc45)C(=O)N[C@@H](CO)C(=O)N[C@@H]([C@@H](C)O)C(=O)N4CCC[C@H]4C(=O)N4C[C@H](O)C[C@H]4C(=O)N[C@@H](Cc4c[nH]c5ccccc45)C(=O)N[C@H](C(N)=O)CSCCC6=O)nn3)C(=O)N3CCC[C@H]3C(=O)N[C@@H](Cc3ccc(O)cc3)C(=O)N2)C(=O)CCSC[C@@H](C(N)=O)NC1=O [BCY12377]
clearance ([1]; CL (mL/min/kg), SD rats, 2 mg/kg IV bolus): 7.8 mL/min/kg
